Experimental findings from paper PMC3929235 (Bioorganic & medicinal chemistry letters, 2013) are described below.

Series [1] addresses human α4β2α5 AChRs (Homo sapiens, UniProt P17787+P30532+P43681). The experiment in a line: FLEXstation membrane potential assay, PAM of nicotine response at α4β2α5. The settings on record: for activation at 1 µM: read-out: PAM(Y or N). Format: cell-based.
The target in series [2] is human α4β2 AChRs (Homo sapiens, UniProt P17787+P43681). The experiment in a line: FLEXstation membrane potential assay at α4β2. Format: cell-based. Put shortly:
(§1)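 HEK tsA201 cells stably expressing the human receptor, kept in high-glucose DMEM with 10% FBS at 37 °C. Seeded on poly-D-lysine wells (150,000/well α4β2, α3β2; 200,000/well α3β2α5), then held at 29 °C for 20 h to raise expression. Membrane-potential dye fluorometry. Test compound serial dilutions added 15 min before nicotine. Response enhancement over nicotine alone, 3–4 wells per point, Hill fit; efficacy relative to reference PAM.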

Series [3] deals with human α3β4 AChRs (Homo sapiens, UniProt P30926+P32297). The experiment in a line: Counter-screen against α3β4 nAChR. It is filed as cell-based. In short, it runs like this: (§2)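 Membrane-potential fluorometry on HEK tsA201 cells stably expressing human receptor, cultured in high-glucose DMEM with 10% FBS, 37 °C, 5% CO2. Poly-D-lysine-coated wells seeded at 150,000 (α3β4) or 200,000 (α3β4α5) cells. Serial dilutions of test compound applied 15 min before nicotine, injected during recording. Points averaged from 3–4 wells; Hill equation fitted to enhancement relative to nicotine-evoked signal.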
(A counterscreen serves to expose hits that act by an unwanted route or on another target.)

Series [4] concerns the target human α3β4α5 AChRs (Homo sapiens, UniProt P30532+P30926+P32297). The experiment in a line: Counter-screen against α3β4α5 nAChR. It is filed as cell-based. Put shortly:
as §2

Series [5] addresses human α3β2 AChRs (Homo sapiens, UniProt P17787+P32297). The experiment in a line: Counter-screen against α3β2 nAChR. It is filed as cell-based. Put shortly:
as §1

The target of series [6] is human α3β2α5 AChRs (Homo sapiens, UniProt P17787+P30532+P32297). The experiment in a line: Counter-screen against α3β2α5 nAChR. It is filed as cell-based. In short, it runs like this:
as §1

Series [7] in a line: Pharmacokinetics in mice. Format: in vivo.

SMILES strings stand for the structures.

Chain of human α4β2α5 AChRs (P43681 29-627 limits assumed): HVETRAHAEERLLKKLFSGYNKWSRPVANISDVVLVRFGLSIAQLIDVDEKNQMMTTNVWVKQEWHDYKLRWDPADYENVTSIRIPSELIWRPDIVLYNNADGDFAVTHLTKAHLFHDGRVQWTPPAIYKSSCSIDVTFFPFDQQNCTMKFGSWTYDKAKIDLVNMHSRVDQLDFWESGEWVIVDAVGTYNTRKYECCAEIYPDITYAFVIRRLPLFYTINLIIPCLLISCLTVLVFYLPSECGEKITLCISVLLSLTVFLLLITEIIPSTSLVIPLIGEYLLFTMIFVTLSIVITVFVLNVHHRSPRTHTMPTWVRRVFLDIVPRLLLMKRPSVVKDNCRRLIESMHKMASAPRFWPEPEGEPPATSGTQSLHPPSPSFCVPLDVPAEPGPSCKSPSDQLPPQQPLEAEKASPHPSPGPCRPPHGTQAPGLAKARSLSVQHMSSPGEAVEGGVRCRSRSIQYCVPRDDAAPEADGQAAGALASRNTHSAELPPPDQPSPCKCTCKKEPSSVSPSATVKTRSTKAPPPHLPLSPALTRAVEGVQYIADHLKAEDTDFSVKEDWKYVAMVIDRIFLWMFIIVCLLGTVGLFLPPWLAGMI
Chain of human α4β2α5 AChRs (P17787 26-502): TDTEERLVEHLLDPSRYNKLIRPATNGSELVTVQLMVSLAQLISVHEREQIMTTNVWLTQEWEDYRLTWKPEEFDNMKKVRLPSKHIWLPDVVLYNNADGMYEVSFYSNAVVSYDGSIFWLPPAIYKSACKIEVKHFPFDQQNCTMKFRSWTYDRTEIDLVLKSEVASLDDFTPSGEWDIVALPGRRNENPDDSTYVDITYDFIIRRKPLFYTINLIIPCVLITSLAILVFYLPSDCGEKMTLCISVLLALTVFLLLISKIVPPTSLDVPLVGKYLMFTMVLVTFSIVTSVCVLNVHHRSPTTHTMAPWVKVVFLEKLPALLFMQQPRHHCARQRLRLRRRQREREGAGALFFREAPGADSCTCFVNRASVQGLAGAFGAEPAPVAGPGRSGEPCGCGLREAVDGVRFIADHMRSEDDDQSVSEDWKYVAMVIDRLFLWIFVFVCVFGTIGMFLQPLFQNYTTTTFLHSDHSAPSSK
Chain of human α4β2α5 AChRs (P30532 23-468): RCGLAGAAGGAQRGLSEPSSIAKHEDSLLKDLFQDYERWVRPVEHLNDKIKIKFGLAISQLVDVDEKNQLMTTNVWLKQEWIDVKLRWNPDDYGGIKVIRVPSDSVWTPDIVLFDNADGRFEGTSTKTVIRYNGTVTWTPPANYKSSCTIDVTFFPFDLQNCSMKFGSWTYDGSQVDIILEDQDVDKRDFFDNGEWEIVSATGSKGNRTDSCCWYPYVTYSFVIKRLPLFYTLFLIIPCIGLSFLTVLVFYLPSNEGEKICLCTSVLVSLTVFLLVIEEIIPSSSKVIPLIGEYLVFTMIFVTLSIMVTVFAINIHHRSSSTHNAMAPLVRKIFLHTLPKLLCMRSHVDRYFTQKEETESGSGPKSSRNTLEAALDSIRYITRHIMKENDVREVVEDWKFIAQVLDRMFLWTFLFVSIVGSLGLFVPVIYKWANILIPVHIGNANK
Chain of human α3β2 AChRs (P32297 32-505): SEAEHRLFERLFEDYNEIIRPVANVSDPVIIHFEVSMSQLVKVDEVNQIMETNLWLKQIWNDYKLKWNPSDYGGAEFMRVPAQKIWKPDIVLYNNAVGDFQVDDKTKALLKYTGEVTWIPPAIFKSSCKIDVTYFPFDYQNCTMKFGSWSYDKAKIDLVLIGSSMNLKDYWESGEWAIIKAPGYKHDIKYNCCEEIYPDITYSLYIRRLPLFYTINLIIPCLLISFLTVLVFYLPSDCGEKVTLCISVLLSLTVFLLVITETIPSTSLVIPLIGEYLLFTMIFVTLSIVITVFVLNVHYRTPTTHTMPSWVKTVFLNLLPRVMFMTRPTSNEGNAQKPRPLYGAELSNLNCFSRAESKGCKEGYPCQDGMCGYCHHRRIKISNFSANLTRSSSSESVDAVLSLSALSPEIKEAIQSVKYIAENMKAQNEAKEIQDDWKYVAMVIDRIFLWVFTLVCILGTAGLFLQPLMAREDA
Chain of human α3β2 AChRs (P17787 26-502): as the sequence (P17787 26-502) above
Chain of human α3β4α5 AChRs (P32297 32-505): as the sequence (P32297 32-505) above
Chain of human α3β4α5 AChRs (P30926 22-498): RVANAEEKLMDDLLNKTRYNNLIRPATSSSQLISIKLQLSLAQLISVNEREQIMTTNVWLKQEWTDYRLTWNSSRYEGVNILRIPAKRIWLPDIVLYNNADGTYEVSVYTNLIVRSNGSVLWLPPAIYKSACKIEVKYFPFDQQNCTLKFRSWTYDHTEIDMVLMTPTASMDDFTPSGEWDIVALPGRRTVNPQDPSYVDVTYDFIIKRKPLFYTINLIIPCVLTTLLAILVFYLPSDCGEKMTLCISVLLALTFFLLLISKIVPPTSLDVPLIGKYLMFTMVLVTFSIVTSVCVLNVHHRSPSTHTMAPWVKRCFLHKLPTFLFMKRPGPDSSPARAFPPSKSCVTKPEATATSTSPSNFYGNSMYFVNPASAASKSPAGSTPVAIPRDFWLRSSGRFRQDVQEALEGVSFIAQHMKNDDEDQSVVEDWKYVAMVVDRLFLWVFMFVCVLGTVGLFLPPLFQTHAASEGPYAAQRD
Chain of human α3β4α5 AChRs (P30532 23-468): as the sequence (P30532 23-468) above
Chain of human α3β2α5 AChRs (P32297 32-505): as the sequence (P32297 32-505) above
Chain of human α3β2α5 AChRs (P17787 26-502): as the sequence (P17787 26-502) above
Chain of human α3β2α5 AChRs (P30532 23-468): as the sequence (P30532 23-468) above
Chain of human α3β4 AChRs (P32297 32-505): as the sequence (P32297 32-505) above
Chain of human α3β4 AChRs (P30926 22-498): as the sequence (P30926 22-498) above
Chain of human α4β2 AChRs (P43681 29-627 limits assumed): as the sequence (P43681 29-627 limits assumed) above
Chain of human α4β2 AChRs (P17787 26-502): as the sequence (P17787 26-502) above

Consider `N#Cc1cccc(-n2nnc(-c3ccc(Cl)nc3)n2)c1` [Compound 11e], for which the activation at 1 µM in series [1] was less than 50%.

Regarding `N#Cc1cccc(-c2ccn(-c3cccnc3)n2)c1` [Compound 5c], the activation at 1 µM in series [1] is less than 50%. As for `COc1ccc(OC)c(-n2nnc(-c3cccnc3)n2)c1` [Compound 12b], the activation at 1 µM in series [1] was less than 50%. With `COc1cc(OC)cc(-n2nnc(-c3cccnc3)n2)c1` [Compound 12d], the activation at 1 µM in series [1] is less than 50%.

With `N#Cc1cccc(-c2ncn(-c3cccnc3)n2)c1` [Compound 5f], the activation at 1 µM in series [1] is less than 50%.

With `C[n+]1cccc(-c2noc(-c3cccc(C#N)c3)n2)c1` [Compound 1e], in series [1], the activation at 1 µM is less than 50%. Regarding `FC(F)(F)Oc1cccc(-c2nc(-c3cccnc3)no2)c1` [Compound 4k], in series [1], the activation at 1 µM was less than 50%.

On to `N#Cc1cccc(-c2cn(-c3cccnc3)cn2)c1` [Compound 5d], for which, in series [1], the activation at 1 µM is less than 50%.

Turning to `Clc1cc(Cl)cc(-n2nnc(-c3cccnc3)n2)c1` [Compound 12c], the activation at 1 µM in series [1] was less than 50%.

`Fc1cccc(-c2nc(-c3cccnc3)no2)c1F` [Compound 4e]: in series [1], the activation at 1 µM is less than 50%. Take `N#Cc1cccc(-n2cnc(-c3cccnc3)c2)c1` [Compound 5e]: in series [1], the activation at 1 µM was less than 50%.

`COc1cccc(-c2nc(-c3cccnc3)no2)c1` [Compound 4l]: in series [1], the activation at 1 µM was less than 50%. For `C[n+]1cccc(-c2nnn(-c3cccc(C#N)c3)n2)c1` [Compound 11a], the activation at 1 µM in series [1] is less than 50%. Regarding `N#Cc1cccc(-n2nnc(-c3cncc(Cl)c3)n2)c1` [Compound 11g], the activation at 1 µM in series [1] was less than 50%. On the same count and under the same terms, the figure for `Brc1cccc(-n2nnc(-c3cccnc3)n2)c1` [Compound 12j] is less than 50%. As to `N#Cc1cccc(-n2nnc(-c3cnccc3Cl)n2)c1` [Compound 11h], the activation at 1 µM in series [1] is less than 50%. For the compound `N#Cc1cccc(-c2nc(-c3ccccn3)no2)c1` [Compound 1c], the activation at 1 µM in series [1] was less than 50%.

With `N#Cc1cccc(-c2nc(-c3ccncc3)no2)c1` [Compound 1d], the activation at 1 µM in series [1] is less than 50%. As for `N#Cc1cccc(-n2cc(-c3cccnc3)cn2)c1` [Compound 5b], the activation at 1 µM in series [1] was less than 50%. `N#Cc1cccc(-c2nc(-c3cccnc3)no2)c1` [Compound 1a, 3-(3-(pyridin-3-yl)-1,2,4-oxadiazol-5-yl)benzonitrile, reference compound] registered an Emax in series [1] (Maximum efficacy relative to NS9283) of 1. In addition, the “agonist activity at α4β2” value in series [2] (without orthosteric agonist) is “no agonist activity”. Besides, in series [3], the “activity against α3β4” value is recorded as “no activity”. In addition, the “activity against α3β4α5” value in series [4] is “no activity”. Also, the “activity against α3β2” value in series [5] is “no activity”. Besides, in series [6], the “activity against α3β2α5” value is “no activity”. Regarding `N#Cc1cccc(-c2nc(-c3ccccc3)no2)c1` [Compound 1b], the activation at 1 µM in series [1] was less than 50%.

For the compound `N#Cc1cccc(-n2nnc(-c3cccnc3Cl)n2)c1` [Compound 11f], the activation at 1 µM in series [1] is less than 50%. Regarding `N#Cc1cccc(-n2nnc(-c3cccnc3)n2)c1` [Compound 5k, 3-(5-(pyridin-3-yl)-2H-tetrazol-2-yl)benzonitrile], the “PAM potency on α4β2 (in words)” value in series [2] (compared with α4β2α5) is “equally potent”. Also, the “activity against α3β4” value in series [3] is on record as “no activity”. Moreover, the “activity against α3β4α5” value in series [4] is recorded as “no activity”. The “activity against α3β2” value in series [5] was “no activity”. Moreover, in series [6], the “activity against α3β2α5” value is reported as “no activity”. In addition, in series [7] (mice), the “clearance (in words)” value is given as “moderate clearance” and the “oral exposure (in words)” value was “very good oral exposure”. Further, the clearance (commonly the volume of plasma or blood freed of the substance per unit of time) in series [7] (mouse, in vivo, intravenous, 1 mg/kg) turned out to be 46 mL/min/kg. Consider `Fc1ccc(-n2nnc(-c3cccnc3)n2)c(F)c1` [Compound 12a], for which the activation at 1 µM in series [1] is less than 50%.

Regarding `N#Cc1cccc(-n2ccc(-c3cccnc3)n2)c1` [Compound 5a], the activation at 1 µM in series [1] is less than 50%.

On to `N#Cc1cccc(-n2cc(-c3cccnc3)nn2)c1` [Compound 5j], for which the activation at 1 µM in series [1] was less than 50%.

In the case of `Clc1ccccc1-c1nc(-c2cccnc2)no1` [Compound 4b], the activation at 1 µM in series [1] is less than 50%. `c1ccc(-c2nc(-c3cccnc3)no2)cc1` [Compound 4a]: the activation at 1 µM in series [1] was less than 50%. Regarding `Clc1ccc(-c2nc(-c3cccnc3)no2)cc1` [Compound 4c], the activation at 1 µM in series [1] was less than 50%. `Clc1ccccc1-n1nnc(-c2cccnc2)n1` [Compound 12i]: in series [1], the activation at 1 µM is less than 50%. Take `N#Cc1cccc(-n2nnc(-c3ccccc3)n2)c1` [Compound 11b]: in series [1], the activation at 1 µM was less than 50%.

For `O=[N+]([O-])c1ccccc1-c1nc(-c2cccnc2)no1` [Compound 4g], in series [1], the activation at 1 µM is less than 50%. On to `NC(=O)c1cccc(-n2nnc(-c3cccnc3)n2)c1` [Compound 12e], for which the activation at 1 µM in series [1] is less than 50%. Still for that read-out and setting: the figure for `Fc1cccc(-c2nc(-c3cccnc3)no2)c1` [Compound 4d] is less than 50%; for `Cc1ccc(-n2nnc(-c3cccnc3)n2)cc1C#N` [Compound 12g] it is less than 50%; for `N#Cc1cccc(-n2nnc(-c3ccncc3)n2)c1` [Compound 11c] it is less than 50%.

On to `FC(F)(F)c1cccc(-c2nc(-c3cccnc3)no2)c1` [Compound 4j], for which the activation at 1 µM in series [1] is less than 50%. As for `N#Cc1cccc(-n2nnc(-c3ccccn3)n2)c1` [Compound 11d], in series [1], the activation at 1 µM is less than 50%.
